Entries after “also recorded” stand apart in the source; their conditions may differ. Where two headings read alike, the source gives them in different places.
Experiments:
[1] = system: scavenger receptors in the liver; details: read-out: IC50, inhibition of 125I-DNA nanoparticle uptake by the liver; previously reported; cited from earlier work
[2] = Micelle formation of PEG-peptides without albumin; assay type: physicochemical; details: dynamic light scattering, 1–40 nmol in 1 ml 150 mM sodium chloride; for micelle formation (in words): 50 mM sodium phosphate pH 7.4; for critical-micelle-concentration: 50 mM sodium phosphate pH 7.4, no albumin
Procedure, shortened: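 Particle size of the PEG-peptide was measured by dynamic light scattering at increasing amounts (1–40 nmol in 1 ml buffer) to locate the critical micelle concentration. Sizes are the mean and standard error of ten measurements, after deconvolution by intensity-averaged multimodal distribution.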

[3] = system: scavenger receptors in the liver; details: for percent of dose captured by the liver: mouse, in vivo, iv

(Acr-Lys4)3-Acr-Lys-Cys-PEG5kDa [compound 27]
IC50 [1]: 8 µM

PEG2kDa-Cys-Tyr-(Leu-Lys4)3-Leu-Lys [compound 33]
micelle formation (in words) [2]: avoided micelle formation
increase in potency (IC50) on decreasing PEG from 5 to 2 kDa ([3]; 33 compared with 32, saturation of liver uptake): 6 fold

PEG5kDa-Cys-Tyr-(Leu-Arg)8 [compound 38]
micelle formation (in words) [2]: formed micelles
critical-micelle-concentration [2]: 2 to 5 µM
percent of dose captured by the liver [3]: 45%

PEG5kDa-Cys-Tyr-(Leu-Lys4)3-Leu-Lys [compound 32]
micelle formation (in words) [2]: avoided micelle formation

PEG5kDa-Cys-Tyr-(Leu-Lys)4 [compound 37]
micelle formation (in words) [2]: formed micelles
critical-micelle-concentration [2]: 2 to 5 µM

PEG5kDa-Cys-Tyr-(Leu-Lys)6 [compound 36]
micelle formation (in words) [2]: formed micelles
critical-micelle-concentration [2]: 2 to 5 µM

PEG5kDa-Cys-Tyr-(Leu-Lys)8 [compound 35]
micelle formation (in words) [2]: formed micelles
critical-micelle-concentration [2]: 2 to 5 µM

PEG5kDa-Cys-Tyr-(Lys)4-Leu-Lys4-Leu4 [compound 39]
micelle formation (in words) [2]: produced measurable micelles; also recorded: formed micelles
critical-micelle-concentration [2]: 2 to 5 µM

PEG5kDa-Cys-Tyr-(Trp-Lys3)4 [compound 31]
micelle formation (in words) [2]: avoided the formation of detectable micelles

PEG5kDa-Cys-Tyr-Leu4-(Leu-Lys)4-Lys4 [compound 40]
micelle formation (in words) [2]: produced measurable micelles; also recorded: formed micelles
critical-micelle-concentration [2]: 2 to 5 µM

PEG5kDa-Cys-Tyr-Lys25 [compound 26]
percent of dose captured by the liver [3]: 5%

PEG10kDa-Cys-Tyr-Lys25 [compound 25]
percent of dose captured by the liver [3]: 5%

PEG20kDa-Cys-Tyr-Lys25 [compound 24]
percent of dose captured by the liver [3]: 28%

PEG30kDa-Cys-Tyr-Lys10 [compound 20]
IC50 ([3]; read-out: apparent IC50, saturation of liver uptake, 125I-PEG-peptide i.v. tail vein, 1–80 nmol, triplicate mice, liver at 5 min, assuming 2-mL blood volume): 1500 µM

Tyr-(Phe-Lys4)3Phe-Lys-Cys-PEG5kDa [compound 30]
micelle formation (in words) [2]: avoided the formation of detectable micelles
